The record followed here is PubChem BioAssay.

Structures are written as SMILES. Active and inactive are the calls of the source.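 Rule for the calls, unless noted: active = GFP response above 150% of the DMSO level; inconclusive = fewer than 70 events counted for a yeast strain; inactive = the rest.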

The nature of experiment [1]: hit retest on RPL19A-GFP reporter strain – cell-based, S. cerevisiae, flow cytometry, cherry picks, mother/daughter gates, confirmation (AID 2270;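 active = GFP response below 50% of the DMSO control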). Particulars: 3 h, at 10 µM, stronger effect = lower value, 100 = same GFP as DMSO wells.
The nature of experiment [2]: yeast TOR pathway reporter LAP4-GFP change – cell-based, cherry picks, flow cytometry, mother/daughter gates, confirmation (AID 2271;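 active = GFP response above 150% of the DMSO control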;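 note: ratio of sample to DMSO plate mean so 100% equals DMSO level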). Particulars: S. cerevisiae LAP4-GFP strain, 3 h, at 10 µM, stronger effect = higher value, 100 means same as DMSO control. The method in brief:
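System: Alexa 633-stained baker's yeast GFP-fusion strain; quantity: 0.2 OD600 cells; timing: compound exposure 3 h at 30 °C, end-over-end rotation; detection: HT flow cytometry, GFP fluorescence channel; measure: per-gate (all, mother, daughter) GFP response vs DMSO; control set: DMSO-only negative wells, rapamycin 400 ng/mL positive wells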
In general terms: Flow cytometry measures light scatter and fluorescence of single cells or particles in a stream.

A short description of experiment [3]: TOR pathway reporter MEP2-GFP, retest of hits – S. cerevisiae, flow cytometry GFP, cherry picks, confirmation (AID 2272;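 active = GFP response above 150% of the DMSO control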;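 note: ratio of well signal to plate DMSO mean so 100% equals DMSO level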). Particulars: S. cerevisiae MEP2-GFP strain, 3 h, at 10 µM, stronger effect = higher value.
A short description of experiment [4]: yeast AGP1-GFP fluorescence change, single-dose – cell-based, flow cytometry, S. cerevisiae, cherry picks, confirmation (AID 2273).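 Note: median GFP channel fluorescence over the whole cell population gate.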 Particulars: S. cerevisiae AGP1-GFP strain, 3 h, at 10 µM.
Experiment [5] in a line: TOR pathway CIT2 reporter hit retest – S. cerevisiae, GFP fusion, cherry picks, mother/daughter gates, confirmation (AID 2274). Particulars: S. cerevisiae CIT2-GFP strain, flow cytometry, 3 h, at 10 µM, stronger effect = higher value.
The mark [6] stands for this setting: measured here: daughter cell gate.
[7] abbreviates: measured here: mother cell gate.
[8] abbreviates: measured here: daughter cell gate response.
Where [9] appears, read: measured here: mother cell gate response.

Take `COc1cc(C2CC(c3cccnc3)=NN2c2ccc(F)cc2)cc(OC)c1OC` (centres undefined): the GFP response vs DMSO in experiment [1] is 98.2% (inactive); in experiment [1] (setting [6]), 98.4%; in experiment [1] (setting [7]), 95.2%; in experiment [3] it was 101% (inactive). Further, the GFP response relative to DMSO was 95.3% (inactive) in experiment [2], 94.4% in experiment [2] (setting [8]) and 95.4% in experiment [2] (setting [9]). The GFP response, % of DMSO was 102% (inactive) in experiment [4], 98.6% (inactive) in experiment [5], 97.6% in experiment [5] (setting [6]) and 96% in experiment [5] (setting [7]).

In the case of `O=C(Nc1ccccc1C(=O)O)c1ccccc1`, the GFP response vs DMSO in experiment [1] was 100% (inactive); in experiment [1] (setting [6]), 99.8%; in experiment [1] (setting [7]) it was 101%; in experiment [3], 102% (inactive). Also, the GFP response relative to DMSO in experiment [2] was 100% (inactive); in experiment [2] (setting [8]), 102%; in experiment [2] (setting [9]), 97.5%. In addition, the GFP response, % of DMSO in experiment [4] is 98.9% (inactive); in experiment [5] it was 99.3% (inactive); in experiment [5] (setting [6]), 102%; in experiment [5] (setting [7]) it was 98%.

Regarding `O=C1CCN(S(=O)(=O)c2ccccc2)C2CCCCC12` (centres undefined), the GFP response vs DMSO is 98% (inactive) in experiment [1], 97.8% in experiment [1] (setting [6]), 98.1% in experiment [1] (setting [7]) and 106% (inactive) in experiment [3]. In addition, the GFP response relative to DMSO is 102% (inactive) in experiment [2], 102% in experiment [2] (setting [8]) and 100% in experiment [2] (setting [9]). In addition, the GFP response, % of DMSO in experiment [4] is 100% (inactive); in experiment [5], 108% (inactive); in experiment [5] (setting [6]) it was 104%; in experiment [5] (setting [7]) it was 101%.

As for `Cc1ccc(S(=O)(=O)/N=C(\Sc2ccccc2)c2ccccc2)cc1`, the GFP response vs DMSO in experiment [1] is 99.5% (inactive); in experiment [1] (setting [6]), 98.3%; in experiment [1] (setting [7]), 98.6%; in experiment [3] it was 106% (inactive). Moreover, the GFP response relative to DMSO in experiment [2] is 151% (active); in experiment [2] (setting [8]), 134%; in experiment [2] (setting [9]), 148%. The GFP response, % of DMSO in experiment [4] was 97.3% (inactive); in experiment [5] it was 92.1% (inactive); in experiment [5] (setting [6]), 92.7%; in experiment [5] (setting [7]), 87.5%.

Regarding `CCOC(=O)c1ccc(N=Cc2nc(-c3ccccc3)oc2OC(C)=O)cc1`, the GFP response vs DMSO in experiment [1] was 104% (inactive); in experiment [1] (setting [6]), 105%; in experiment [1] (setting [7]) it was 101%; in experiment [3], 96.8% (inactive). For the same compound, the GFP response relative to DMSO was 154% (active) in experiment [2], 138% in experiment [2] (setting [8]) and 170% in experiment [2] (setting [9]). Moreover, the GFP response, % of DMSO in experiment [4] is 92.2% (inactive); in experiment [5], 93% (inactive); in experiment [5] (setting [6]) it was 93.8%; in experiment [5] (setting [7]), 89.5%.

As for `CCCOc1ccc(C(=O)NNC(=S)NC(=O)c2ccccc2)cc1`, the GFP response vs DMSO in experiment [1] is 114% (inactive); in experiment [1] (setting [6]) it was 111%; in experiment [1] (setting [7]), 113%; in experiment [3], 128% (inactive). The GFP response relative to DMSO in experiment [2] was 149% (inactive); in experiment [2] (setting [8]) it was 136%; in experiment [2] (setting [9]), 150%. In addition, the GFP response, % of DMSO in experiment [4] is 98.3% (inactive); in experiment [5], 114% (inactive); in experiment [5] (setting [6]) it was 116%; in experiment [5] (setting [7]), 108%.

Consider `CCOC(=O)Cc1csc(NC(=O)c2sc3nc4cc(C)ccc4cc3c2N)n1`, for which the GFP response vs DMSO is 98.6% (inactive) in experiment [1], 100% in experiment [1] (setting [6]), 89.8% in experiment [1] (setting [7]) and 114% (inactive) in experiment [3]. For the same compound, the figures for the GFP response relative to DMSO in experiment [2], in experiment [2] (setting [8]) and in experiment [2] (setting [9]) were 104% (inactive), 92% and 111%, respectively. In addition, the GFP response, % of DMSO in experiment [4] is 104% (inactive); in experiment [5], 105% (inactive); in experiment [5] (setting [6]), 102%; in experiment [5] (setting [7]) it was 104%.

Consider `O=C(O)c1ccc2c3c(ncnc13)-c1ccccc1C2=O`, for which the GFP response vs DMSO is 113% (inactive) in experiment [1], 95.3% in experiment [1] (setting [6]), 107% in experiment [1] (setting [7]) and 135% (inactive) in experiment [3]. The GFP response relative to DMSO in experiment [2] is 135% (inactive); in experiment [2] (setting [8]), 130%; in experiment [2] (setting [9]), 134%. The GFP response, % of DMSO in experiment [4] is 105% (inactive); in experiment [5], 123% (inactive); in experiment [5] (setting [6]), 105%; in experiment [5] (setting [7]), 117%.

As to `Cc1ccc(C(C(=O)NC2CCCCC2)N(CCCN2CCOCC2)C(=O)c2snc(C(N)=O)c2N)cc1` (centres undefined), the GFP response vs DMSO in experiment [1] was 101% (inactive); in experiment [1] (setting [6]), 102%; in experiment [1] (setting [7]) it was 102%; in experiment [3], 99.5% (inactive). Besides, the GFP response relative to DMSO in experiment [2] is 105% (inactive); in experiment [2] (setting [8]) it was 102%; in experiment [2] (setting [9]), 104%. For the same compound, the GFP response, % of DMSO in experiment [4] was 104% (inactive); in experiment [5] it was 102% (inactive); in experiment [5] (setting [6]), 98.3%; in experiment [5] (setting [7]), 103%.

Regarding `CC(C)(C)c1ccc(C(=O)N/N=C/c2cccc(Cl)c2)cc1`, the GFP response vs DMSO was 96% (inactive) in experiment [1], 96.4% in experiment [1] (setting [6]), 95.4% in experiment [1] (setting [7]) and 99.3% (inactive) in experiment [3]. Also, the GFP response relative to DMSO is 100% (inactive) in experiment [2], 101% in experiment [2] (setting [8]) and 102% in experiment [2] (setting [9]). The GFP response, % of DMSO in experiment [4] is 97% (inactive); in experiment [5], 91.7% (inactive); in experiment [5] (setting [6]), 92.3%; in experiment [5] (setting [7]), 92.6%.

In the case of `CCc1nnc(N2C(=O)c3cccc4cccc(c34)C2=O)s1`, the GFP response vs DMSO in experiment [1] is 94.5% (inactive); in experiment [1] (setting [6]), 95%; in experiment [1] (setting [7]), 93.3%; in experiment [3], 108% (inactive). Besides, the GFP response relative to DMSO in experiment [2] is 94.1% (inactive); in experiment [2] (setting [8]) it was 92.9%; in experiment [2] (setting [9]) it was 94.4%. Further, the GFP response, % of DMSO in experiment [4] is 98.8% (inactive); in experiment [5], 100% (inactive); in experiment [5] (setting [6]), 101%; in experiment [5] (setting [7]), 99.3%.

`CCCc1[nH]nc2c1C(c1cc(OC)cc(OC)c1)C(C#N)=C(N)O2` (centres undefined): the GFP response vs DMSO was 101% (inactive) in experiment [1], 99.8% in experiment [1] (setting [6]), 101% in experiment [1] (setting [7]) and 102% (inactive) in experiment [3]. The GFP response relative to DMSO is 103% (inactive) in experiment [2], 100% in experiment [2] (setting [8]) and 106% in experiment [2] (setting [9]). Besides, the GFP response, % of DMSO in experiment [4] was 100% (inactive); in experiment [5], 95.2% (inactive); in experiment [5] (setting [6]) it was 93.2%; in experiment [5] (setting [7]), 95.5%.

Regarding `N/C(=N\OC(=O)c1cc(Br)ccc1Cl)c1ccccn1`, the GFP response vs DMSO in experiment [1] was 101% (inactive); in experiment [1] (setting [6]), 98.7%; in experiment [1] (setting [7]), 97.7%; in experiment [3], 110% (inactive). Also, the values for the GFP response relative to DMSO in experiment [2], in experiment [2] (setting [8]) and in experiment [2] (setting [9]) were 133% (inactive), 125% and 135%, respectively. In addition, the GFP response, % of DMSO is 93.2% (inactive) in experiment [4], 112% (inactive) in experiment [5], 105% in experiment [5] (setting [6]) and 114% in experiment [5] (setting [7]).

`CCOC(=O)C1CCCN(c2c(C(=O)c3ccccc3)cnc3ccccc23)C1` (centres undefined): the GFP response vs DMSO in experiment [1] is 99.3% (inactive); in experiment [1] (setting [6]), 98.8%; in experiment [1] (setting [7]), 102%; in experiment [3], 97.5% (inactive). The values for the GFP response relative to DMSO in experiment [2], in experiment [2] (setting [8]) and in experiment [2] (setting [9]) were 91.9% (inactive), 90.7% and 89.7%, respectively. Moreover, the GFP response, % of DMSO in experiment [4] is 101% (inactive); in experiment [5] it was 104% (inactive); in experiment [5] (setting [6]), 104%; in experiment [5] (setting [7]), 101%.
